Compound activity: PubChem, several laboratories
Scp1 inh: inhibitors of human Scp-1 phosphatase. actives 0.88% (n = 340,000). AID 493091. Q9GZU7. inhibition, % at 20 µM. Recombinant Scp1, phosphopeptide, malachite green phosphate absorbance;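 active means inhibition above about 50% at 20 µM, limit read from the data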;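 further: plate controls were DMSO wells with enzyme for no effect and wells lacking enzyme for full effect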
Target sequence (Q9GZU7 76-261 limits assumed): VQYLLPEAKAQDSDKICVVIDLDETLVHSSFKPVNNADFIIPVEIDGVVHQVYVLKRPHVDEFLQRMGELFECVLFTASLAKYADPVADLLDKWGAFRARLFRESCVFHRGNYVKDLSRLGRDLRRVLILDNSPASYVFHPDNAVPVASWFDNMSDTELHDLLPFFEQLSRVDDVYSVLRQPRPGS
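Test system: SCP-1 phosphatase catalytic domain, residues 76-261; measured by: colorimetric phosphate reagent with accelerator and stabiliser, absorbance at 630 nm; timing: enzyme reaction 45 min at room temperature, colour 5 min, stabilisation 30 min; also added: Phosphorylated 17-residue peptide substrate; compound dosing: one concentration, 20 µM, with 1.0% DMSO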
SUMO1-SIM PPI: SUMO1-SIM interaction modulation; P63165; SUMO1 binding to a labelled peptide, TR-FRET, 1 h; inhibition, % at 20 µM; actives 0.33% (n = 360,000); AID 602429; in the data active means inhibition above about 37%
Target sequence (P63165 whole entry, looked up): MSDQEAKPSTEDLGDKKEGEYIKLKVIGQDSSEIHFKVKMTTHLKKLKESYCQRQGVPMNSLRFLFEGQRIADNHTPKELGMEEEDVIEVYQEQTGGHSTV
GRK2 inh: human GRK2 inhibition via aptamer displacement | P25098 | bead flow cytometry, FAM-aptamer displacement from GRK2 | inhibition of aptamer binding, % at 10 µM | actives 0.59% (n = 330,000) | AID 488847;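 active means inhibition of aptamer binding above 40%, roughly 3 SD of noise, on plates passing a quality check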;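 further: median bead fluorescence of bound FAM aptamer so fluorescent compounds give negative values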
STEP inh: STEP (human) phosphatase inhibition. recombinant STEP, OMFP fluorogenic substrate, fluorescence. inhibition, % at 20 µM. actives 0.25% (n = 360,000);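 active means inhibition at 20 µM, scaled per plate between control wells, above about 37%, limit read from the data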;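 further: 0% = DMSO with enzyme and substrate and 100% = substrate only without enzyme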
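medium = Bis-Tris buffer pH 6.0, 2.5 mM DTT, 0.005% Tween 20 | test system = STEP (striatal-enriched tyrosine phosphatase) enzyme, cell-free | measure = normalized % inhibition | compound dosing = 20 µM, 1% DMSO | also added = 25 µM OMFP | schedule = reaction 20 min, ambient temperature | measured by = fluorescence read at 480 nm ex / 540 nm em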
DNMT1 block: blocks human DNA methyltransferase DNMT1; AID 588458; DNMT1 molecular beacon, Hinp1I cleavage, fluorescence; P26358; inhibition (reported as % activation of signal), % at 10 µM; actives 0.83% (n = 360,000); in the data active means inhibition above about 50%
LMPTP inh: blocks human LMPTP phosphatase | P24666 | recombinant LMPTP-A, OMFP fluorogenic substrate, fluorescence intensity | inhibition, % at 20 µM | actives 0.22% (n = 360,000) | AID 651560;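 active means compounds that cut the enzyme signal by at least half of the control window in the single-dose screen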;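 further: plate controls were DMSO wells with enzyme plus substrate for no effect and substrate without enzyme for full effect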
Target sequence (P24666 whole entry, looked up): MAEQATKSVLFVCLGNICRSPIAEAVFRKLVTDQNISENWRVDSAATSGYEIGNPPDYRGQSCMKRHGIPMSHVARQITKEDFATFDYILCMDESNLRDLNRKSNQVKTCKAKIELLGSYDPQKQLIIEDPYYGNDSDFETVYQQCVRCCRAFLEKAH
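material = LMPTP-A | quantity = 0.625 nM enzyme | reagent = OMFP substrate, 400 µM final | buffer or medium = Bis-Tris pH 6.0, DTT, detergent | detection = endpoint fluorescence intensity from OMFP dephosphorylation | dosing = single 20 µM dose | read-out basis = % inhibition relative to no-enzyme and uninhibited control wells | control set = no-enzyme and uninhibited controls | timing = 50 min at room temperature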
GRK2 CP1: confirmation of human GRK2 inhibitors displacing RNA aptamer. aptamer displacement, % at 10 µM. shares compounds with GRK2 inh. bead-bound GRK2, FAM-aptamer displacement, flow cytometry. actives 4% (n = 2,000). AID 504451;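 active means aptamer displacement above 40%, near three times the noise of non-fluorescent compounds, on plates passing quality checks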;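 further: negative values mostly reflect intrinsic compound fluorescence rather than true enhancement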
FAM quench CP1: counter-screen for GRK2 aptamer inhibitors: fluorescent aptamer quenchers. shares compounds with GRK2 inh. Carboxyfluorescein RNA aptamer on beads, flow cytometry quenching; hits give low values. fluorescence response (% of DMSO), % at 10 µM. 2,000 tested, under 10 active. AID 504580;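 active means compounds that quench the bead-bound fluorescent RNA probe, cutting fluorescence to under half of the solvent control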;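 further: counterscreen run without GRK2 so only probe quenching by compound is measured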
GRK2 confirm 2: human GRK2 inhibition confirmation, cherry pick 2. 360 tested, under 10 active. inhibition of aptamer binding, % at 10 µM. shares compounds with GRK2 inh. bead-bound GRK2, FAM-aptamer displacement, flow cytometry;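 active means inhibition of aptamer binding above 40%, about triple the noise seen with nonglowing compounds, on plates passing quality control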;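 further: negative values mostly come from compounds that fluoresce themselves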
FAM quench SP: quenches fluorescent RNA aptamer, GRK2 hit artifact. carboxyfluorescein RNA aptamer beads, flow cytometry quenching; hits give low values. shares compounds with GRK2 inh. 360 tested, under 10 active. fluorescence response vs DMSO, % at 10 µM;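 active means response vs DMSO under 50%, meaning signal dropped by over half, treated as fluorescence quencher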;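 further: labelled aptamer on streptavidin beads without GRK2 as a quench counter-screen; 100% = bead fluorescence of DMSO wells and lower means quenching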
* hit, by the source's call; nt = not tested or not shown. Only some compounds are listed: those with a hit (about 2.2% of all), similar ones and a draw of the others.

SMILES	Scp1 inh	SUMO1-SIM PPI	GRK2 inh	STEP inh	DNMT1 block	LMPTP inh	GRK2 CP1	FAM quench CP1	others
O=C(c1ccccn1)C1CCCN(Cc2cn[nH]c2-c2cc3ccccc3o2)C1 (stereo unspecified)	-2.8	-0.5	90.0*	-3.2	1.0	-0.6	2.0	99.9
O=C(NC(NC1CCS(=O)(=O)C1)C(Cl)(Cl)Cl)c1cccc(Cl)c1 (stereo unspecified)	0.3	-2.0	51.0*	1.4	2.8	-0.1	-1.4	95.3
COc1ccc(N2C(=O)c3ccccc3NC(=O)C2C(=O)NCc2ccco2)cc1 (stereo unspecified)	nt	2.6	nt	nt	nt	-0.4	nt	nt
CCC(=O)N1CCc2cc(S(=O)(=O)CCC(=O)NCc3cccs3)ccc21	-7.4	-0.9	0.0	-12.9	0.6	0.1	nt	nt	GRK2 confirm 2=11.5;FAM quench SP=99.0
COCC(=O)N1C[C@@H](C)[C@@H](OC)CN(C)C(=O)c2ccc(NC(=O)c3cnccn3)cc2OC[C@H]1C	nt	5.6	nt	nt	nt	-1.9	nt	nt
CCCCCCCCCCC(C(=O)O)C1(C(=O)O)CCC(=O)O1 (stereo unspecified)	nt	1.5	nt	-0.3	-0.8	-0.3	nt	nt
Cc1sc(NC(=O)c2cc(-c3ccccc3)nc3ccccc23)c(C(N)=O)c1C	-3.9	-1.3	0.0	0.3	-21.9	3.1	nt	nt
Cc1nc(SCc2ccc(OCCC(C)C)cc2)n[nH]1	1.2	-3.1	100.0*	-0.9	-0.6	0.7	1.9	94.7
COCCCN1C(=O)C(CC(=O)NCCN2CCOCC2)CC(C(=O)N(C)C)=C1C (stereo unspecified)	nt	-0.3	nt	-3.5	-2.5	-3.1	nt	nt
COc1cccc(C(=O)Nc2cccc(-c3ccc(N4CCOCC4)nn3)c2)c1OC	3.3	-11.4	0.0	5.8	-3.7	1.7	0.1	103.7
CCOc1ccccc1NC(=O)CCS(=O)(=O)c1ccc2c(c1)CCN2C(C)=O	-0.9	2.3	6.0	-2.9	5.7	-0.4	nt	nt	GRK2 confirm 2=-8.3;FAM quench SP=101.0
Cc1cc(C)cc(NC(=O)COC(=O)COc2ccc(N(C)S(=O)(=O)c3cccs3)cc2)c1	-10.7	1.9	41.0*	-2.0	-2.3	3.9	-3.1	98.4
CC(NC(=O)COc1ccc(Oc2ccccc2)cc1)C(=O)O (stereo unspecified)	-7.2	2.1	52.0*	-4.0	0.0	-0.1	-2.8	107.7
O=c1[nH]c(CN2CCN(c3ccc(F)cc3)CC2)nc2ccccc12	5.6	-3.1	4.0	5.0	2.2	-2.4	nt	nt
CCc1c(C(=O)NC2CCCC2)csc1C	-3.9	0.6	97.0*	-1.2	4.9	4.1	-4.2	95.4
O=C(CSc1nc2ccccc2[nH]1)Nc1nc(-c2cccc(Br)c2)cs1	-6.8	-2.5	75.0*	-2.3	2.3	-2.7	nt	nt	GRK2 confirm 2=-10.1;FAM quench SP=100.0
O=C1CC2(CCCC2)C(=O)N1CN1CCN(S(=O)(=O)c2cc(F)ccc2F)CC1	nt	4.6	nt	0.0	3.0	-0.7	nt	nt
Cn1c(N2CCN(C(=O)Nc3ccc(C(F)(F)F)cc3)CC2)nc2ccccc21	4.6	-2.3	3.0	0.2	0.8	-0.1	-1.2	97.0
Cc1ccccc1OCc1nc2ccccc2c(=O)n1/N=C/c1c[nH]c2ccccc12	-3.7	1.5	0.0	0.6	8.4	0.7	nt	nt
Cc1cc(C)n(-c2nc(NCCCO)c3c4c(sc3n2)CCCC4)n1	-7.5	2.3	4.0	-0.2	-4.5	1.1	-3.0	95.8
COc1ccc(C(N)c2csc(Nc3nncc4ccccc34)n2)cc1 (stereo unspecified)	nt	-41.0	nt	5.0	-5.7	0.5	nt	nt
